This is an account of results in PMC5503476 (Bioorganic & medicinal chemistry letters, 2017).

Each structure is given as a SMILES string. In brackets after ≈: the same amount, converted by molar mass.

A short description of data set [1]: Aqueous solubility by HPLC-UV. The data set is classed as physicochemical.
The nature of data set [2]: Human plasma stability assay. It counts as in vitro ADME.
Data set [3] concerns NL4-3 variant E138K+M184I. The data set is classed as cell-based, HIV-1. The essentials: (§1)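 Wild-type HIV-1 NL4-3 and the E138K+M184I resistant strain were tested in parallel in TZM-bl cells, with a reference NNRTI alongside. EC50 was read from luciferase reporter gene expression. New analogues were tested up to 100 ng/mL, with at least three experiments (n = 3). Fold change is the resistant-strain EC50 divided by the wild-type EC50.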

The next data set relates to wild-type HIV-1 (NL4-3). As to the kind of experiment: Anti-HIV activity against wild-type HIV-1. It counts as cell-based. To be noted: Human immunodeficiency virus 1, NL43, TZM-bl, read-out: EC50 NL4-3. The method, boiled down: as §1
Another data set has as its system NL4-3 variant E138K. It counts as cell-based, HIV-1.
Another data set in a line: Cytotoxicity. The data set is classed as cell-based. The settings on record: human, TZM-bl cells.
Setting [4] is: 0.01 M HCl, pH 2, aqueous with cosolvent or surfactant or cyclodextrin.
Where [5] appears, read: EC50(resistant viral strain)/EC50(wild-type viral strain).

On to `Cc1cc(/C=C/C#N)cc(C)c1Nc1ccnc(Nc2ccc(C#N)cc2)n1` [compound 2, rilpivirine, reference compound], for which the solubility (kinetic) – broadly, solubility judged after dilution from a stock solution rather than from solid – at 4 h in data set [1] (setting [4]) amounted to 86.8 µg/mL (≈ 237 µM).
Turning to `CC(C)NCC(O)COc1cccc2ccccc12` (stereo not shown) [propranolol], the half-life (as a rule, how long it takes for the measured level to halve) at 10 μg/mL in data set [2] is 3.33 days.
As to `Cc1cc(/C=C/C#N)cc(C)c1Oc1cc(Nc2ccc(C#N)cc2)c(N)cc1C(N)=O` [compound 3], the solubility (kinetic) at 4 h came out at 2.09 µg/mL (≈ 4.94 µM) in data set [1] (setting [4]) and 0.63 µg/mL (≈ 1.49 µM) in data set [1] (phosphate buffer, pH 7.4, aqueous with cosolvent or surfactant or cyclodextrin). In addition, in data set [3] (setting [5]), the “Resistance fold change (FC) E138K+M184I” value turned out to be 1.9. Further, the EC50 (as a rule, the concentration giving half of the maximal effect) in data set [3] (Human immunodeficiency virus 1, NL43, TZM-bl, read-out: EC50 E138K+M184I) came out at 3.55 ± 1.02 nM; in the data set with wild-type HIV-1 (NL4-3), 1.82 ± 0.57 nM; in the data set on NL4-3 variant E138K (Human immunodeficiency virus 1, NL43, TZM-bl, read-out: EC50 E138K), 3.55 ± 0.64 nM. Further, the “Resistance fold change (FC) E138K” value in the data set on NL4-3 variant E138K (setting [5]) was determined as 1.9. The CC50 (usually the concentration that lowers cell viability or growth by half) in “Cytotoxicity” was over 23.6 µM.
